According to ChEMBL document CHEMBL1128434, “Gonadotropin-releasing hormone antagonists: novel members of the azaline B family” (1995):
Values belong to the molecule of their own block, whether it stands above or below them.

Key:
[1] = organism: Rattus norvegicus; assay: Effect in the anti ovulatory assay (AOA) in rats expressed as no. of rats ovulating/No of rats treated at 5.0 mg; 0/6; format: functional
[2] = organism: Rattus norvegicus; assay: Effect in the anti ovulatory assay (AOA) in rats expressed as no. of rats ovulating/No of rats treated at 2.5 mg; 4/4; format: functional
[3] = organism: Rattus norvegicus; assay: Effect in the anti ovulatory assay (AOA) in rats expressed as no. of rats ovulating/No of rats treated at 100 mg; 0/4; format: functional
[4] = organism: Rattus norvegicus; assay: Effect in the anti ovulatory assay (AOA) in rats expressed as no. of rats ovulating/No of rats treated at 25 mg; 2/8; format: functional
[5] = organism: Rattus norvegicus; assay: Effect in the anti ovulatory assay (AOA) in rats expressed as no. of rats ovulating/No of rats treated at 10 mg; 1/6; format: functional
[6] = target: T1, Gonadotropin-releasing hormone receptor (Rattus norvegicus) (UniProt P30969); assay: In vitro potency to inhibit GnRH-mediated LH secretion by cultured pituitary cells relative to [Ac-delta-Pro1,DFpa2,DTrp36]GnRH.; format: functional, cell-based; conditions: Pituitary gland cell
T1 sequence (whole entry): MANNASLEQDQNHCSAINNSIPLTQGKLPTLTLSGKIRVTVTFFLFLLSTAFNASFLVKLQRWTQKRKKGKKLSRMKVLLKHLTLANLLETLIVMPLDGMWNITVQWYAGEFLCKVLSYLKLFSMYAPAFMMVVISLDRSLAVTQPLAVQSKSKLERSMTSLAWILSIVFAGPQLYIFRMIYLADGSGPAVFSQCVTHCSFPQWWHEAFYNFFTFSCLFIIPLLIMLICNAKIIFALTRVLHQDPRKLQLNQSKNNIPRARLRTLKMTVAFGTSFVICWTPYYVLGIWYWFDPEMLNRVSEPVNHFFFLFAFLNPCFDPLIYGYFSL
Method in brief: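 Dispersed rat pituitary cells in culture; antagonist inhibition of GnRH-stimulated LH secretion. Potency expressed relative to standard antagonist [Ac-Δ3Pro1,D4FPhe2,DTrp3,6]GnRH taken as 1.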

[7] = organism: Rattus norvegicus; assay: Effect in the anti ovulatory assay (AOA) in rats expressed as no. of rats ovulating/No of rats treated at 1.0 mg; 0/7; format: functional
[8] = target: T1, Gonadotropin-releasing hormone receptor (Rattus norvegicus); assay: Duration of action measured using castrated male rat assay to inhibit luteinizing hormone release.; fully active at 72 hr; format: functional
[9] = organism: Rattus norvegicus; assay: Effect in the anti ovulatory assay (AOA) in rats expressed as no. of rats ovulating/No of rats treated at 1.0 mg; 2/10; format: functional
[10] = organism: Rattus norvegicus; assay: Duration of action measured using castrated male rat assay to inhibit luteinizing hormone release.; fully active at 48 hr but not at 72 hr; format: functional
[11] = organism: Rattus norvegicus; assay: Effect in the anti ovulatory assay (AOA) in rats expressed as no. of rats ovulating/No of rats treated at 0.5 mg; 6/6; format: functional
[12] = organism: Rattus norvegicus; assay: Effect in the anti ovulatory assay (AOA) in rats expressed as no. of rats ovulating/No of rats treated at 50 mg; 4/4; format: functional
[13] = organism: Rattus norvegicus; assay: Effect in the anti ovulatory assay (AOA) in rats expressed as no. of rats ovulating/No of rats treated at 1.0 mg; 3/11; format: functional
[14] = organism: Rattus norvegicus; assay: Effect in the anti ovulatory assay (AOA) in rats expressed as no. of rats ovulating/No of rats treated at 0.5 mg; 4/4; format: functional
[15] = organism: Rattus norvegicus; assay: Effect in the anti ovulatory assay (AOA) in rats expressed as no. of rats ovulating/No of rats treated at 2.5 mg; 0/9; format: functional
[16] = organism: Rattus norvegicus; assay: Effect in the anti ovulatory assay (AOA) in rats expressed as no. of rats ovulating/No of rats treated at 1.0 mg; 6/6; format: functional

SMILES: CC(=O)N[C@H](Cc1ccc2ccccc2c1)C(=O)N[C@H](Cc1ccc(Cl)cc1)C(=O)N[C@H](Cc1cccnc1)C(=O)N[C@@H](CO)C(=O)N(C)[C@@H](Cc1ccc(Nc2n[nH]c(N)n2)cc1)C(=O)N[C@H](Cc1ccc(Nc2n[nH]c(N)n2)cc1)C(=O)N[C@@H](CC(C)C)C(=O)N[C@@H](Cc1ccc(CNC(C)C)cc1)C(=O)N1CCC[C@H]1C(=O)N[C@H](C)N
No. of rats ovulated [1]: 0 | No. of rats ovulated [2]: 4

SMILES: CC[C@H](C)[C@H](NC(=O)[C@H](CC(C)C)NC(=O)[C@@H](Cc1ccc(Nc2n[nH]c(N)n2)cc1)NC(=O)[C@H](Cc1ccc(Nc2n[nH]c(N)n2)cc1)N(C)C(=O)[C@H](CO)NC(=O)[C@@H](Cc1cccnc1)NC(=O)[C@@H](Cc1ccc(Cl)cc1)NC(=O)[C@@H](Cc1ccc2ccccc2c1)NC(C)=O)C(=O)N1CCC[C@H]1C(=O)N[C@H](C)N
No. of rats ovulated [3]: 0 | No. of rats ovulated [4]: 2

SMILES: CC(=O)N[C@H](Cc1ccc(N)cc1)C(=O)N[C@H](Cc1ccc(Cl)cc1)C(=O)N[C@H](Cc1cccnc1)C(=O)N[C@@H](CO)C(=O)N[C@@H](Cc1ccc(Nc2n[nH]c(N)n2)cc1)C(=O)N[C@H](Cc1ccc(Nc2n[nH]c(N)n2)cc1)C(=O)N[C@@H](CC(C)C)C(=O)N[C@@H](CCCCNC(C)C)C(=O)N1CCC[C@H]1C(=O)N[C@H](C)N
No. of rats ovulated [5]: 1

Relative potency [6]: 1.3 | Duration of action [8]: 72 h
SMILES: CC(=O)N[C@H](Cc1ccc2ccccc2c1)C(=O)N[C@H](Cc1ccc(Cl)cc1)C(=O)N[C@H](Cc1cccnc1)C(=O)N[C@@H](CO)C(=O)N[C@@H](Cc1ccc(Nc2n[nH]c(N)n2)cc1)C(=O)N[C@H](Cc1ccc(Nc2n[nH]c(N)n2)cc1)C(=O)N[C@@H](CC(C)C)C(=O)N[C@@H](CCCCNC(C)C)C(=O)N1CCC[C@H]1C(=O)N[C@H](C)N
No. of rats ovulated [7]: 0

Relative potency [6]: 0.48
SMILES: CC(=O)N[C@H](Cc1ccc2ccccc2c1)C(=O)N[C@H](Cc1ccc(Cl)cc1)C(=O)N[C@H](Cc1cccnc1)C(=O)N[C@@H](CO)C(=O)N[C@@H](Cc1ccc(NC(=O)CCCCCNc2n[nH]c(N)n2)cc1)C(=O)N[C@H](Cc1ccc(NC(=O)CCCCCNc2n[nH]c(N)n2)cc1)C(=O)N[C@@H](CC(C)C)C(=O)N[C@@H](CCCCNC(C)C)C(=O)N1CCC[C@H]1C(=O)N[C@H](C)N
No. of rats ovulated [9]: 2 | Duration of action [10]: 48 h | No. of rats ovulated [11]: 6

Relative potency [6]: 0.1
SMILES: CC(=O)N[C@H](Cc1ccc2ccccc2c1)C(=O)N[C@H](Cc1ccc(Cl)cc1)C(=O)N[C@H](Cc1cccnc1)C(=O)N[C@@H](CO)C(=O)N[C@@H](Cc1ccc(NC(=O)Nc2ccccc2Cl)cc1)C(=O)N[C@H](Cc1ccc(NC(=O)Nc2ccccc2Cl)cc1)C(=O)N[C@@H](CC(C)C)C(=O)N[C@@H](CCCCNC(C)C)C(=O)N1CCC[C@H]1C(=O)N[C@H](C)N
No. of rats ovulated [12]: 4

SMILES: CC(=O)N[C@H](Cc1cnc2ccccc2c1)C(=O)N[C@H](Cc1ccc(Cl)cc1)C(=O)N[C@H](Cc1cccnc1)C(=O)N[C@@H](CO)C(=O)N[C@@H](Cc1ccc(Nc2n[nH]c(N)n2)cc1)C(=O)N[C@H](Cc1ccc(Nc2n[nH]c(N)n2)cc1)C(=O)N[C@@H](CC(C)C)C(=O)N[C@@H](CCCCNC(C)C)C(=O)N1CCC[C@H]1C(=O)N[C@H](C)N
No. of rats ovulated [13]: 3 | No. of rats ovulated [14]: 4

SMILES: CC(=O)N[C@H](Cc1ccc2ccccc2c1)C(=O)N[C@H](Cc1ccc(Cl)cc1)C(=O)N[C@H](Cc1cccnc1)C(=O)N[C@@H](CO)C(=O)N[C@@H](Cc1ccc(Nc2n[nH]c(N)n2)cc1)C(=O)N[C@H](Cc1ccc(Nc2n[nH]c(N)n2)cc1)C(=O)N[C@@H](Cc1ccccc1)C(=O)N[C@@H](CCCCNC(C)C)C(=O)N1CCC[C@H]1C(=O)N[C@H](C)N
Duration of action [10]: Intermediate | No. of rats ovulated [15]: 0 | No. of rats ovulated [16]: 6
